Reference: ChEMBL document CHEMBL4373680, “Small antibacterial molecules highly active against drug-resistant Staphylococcus aureus” (Medchemcomm, 2019)

Experiments:
A549 [1] = test: Cytotoxicity against human A549 cells up to 128 ug/ml after 24 hrs by alamar blue assay; format: cell-based; conditions: a549, 24 h
Procedure, shortened: (§1)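 About 10⁴ cells/well in DMEM with 10% FBS. Medium replaced with two-fold compound dilutions and incubated 24 h at 37 °C, 5% CO₂. Alamar Blue added for a further 4 h, absorbance 570 nm (600 nm reference). Viability normalized to untreated and 0.1% Triton-X wells. Triplicates; sigmoidal fit gives the 50% viability concentration.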

[2] = Ratio of EC50 for dog MDCK cells to MIC for vancomycin-resistant Staphylococcus aureus clinical isolate 1; format: toxicity
Staphylococcus aureus [3] = test: Antibacterial activity against vancomycin-resistant Staphylococcus aureus clinical isolate 1 after 24 hrs by tecan plate reader analysis; format: functional; conditions: clinical isolate 1, 24 h
Procedure, shortened: (§2)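 Colony grown 24 h on NB agar at 37 °C, then 6 h in nutrient broth to mid-log (10⁸ CFU/mL by drop plating), diluted to 10⁵ CFU/mL in Mueller Hinton broth; added 9:1 to two-fold serial compound dilutions in MHB. Incubated 24 h, 37 °C; OD600 read. Triplicate per concentration, experiment run twice; MIC taken from the range of triplicate OD values.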

[4] = Selectivity index, ratio of HC50 for human erythrocytes to MIC for methicillin-resistant Staphylococcus aureus ATCC 33591; format: toxicity; conditions: read-out: Selectivity Index
Acinetobacter baumannii = test: Antibacterial activity against Acinetobacter baumannii MTCC 1425 after 24 hrs by tecan plate reader analysis; format: functional; conditions: MTCC 1425, 24 h
Procedure, shortened: (§3)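 Broth microdilution MIC. Glycerol stocks grown on MacConkey agar 24 h at 37 °C, then a single colony in nutrient broth 6 h to mid-log (~10⁸ CFU/mL). Cells diluted to 10⁵ CFU/mL in Mueller Hinton broth and added to two-fold compound dilutions. Incubated 24 h at 37 °C, OD600 read. Triplicate wells, experiment run twice.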

Staphylococcus aureus [5] = test: Antibacterial activity against methicillin-resistant Staphylococcus aureus R3890 clinical isolate after 24 hrs by tecan plate reader analysis; format: functional; conditions: R3890, 24 h; procedure, shortened: as §2
Staphylococcus aureus [6] = test: Bactericidal activity against planktonic phase of methicillin-resistant Staphylococcus aureus R3545 assessed as log reduction in bacterial colony forming units at 32 ug/ml incubated for 12 hrs followed by plating on agar plate for 24 hrs by time-kill kinetic assay; format: functional
Procedure, shortened: (§4)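 Time-kill: 6 h mid-log culture diluted to 10⁵ CFU/mL in MHB, incubated at 37 °C with compound at […]; 0.9% saline control. Aliquots at 1, 2, 4, 6, 8 and 12 h ten-fold diluted in saline, plated on NB agar 24 h at 37 °C; colonies counted, log scale.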

Staphylococcus aureus [7] = test: Antibacterial activity against Staphylococcus aureus ATCC 33591 using compound preincubated with mouse 50% liver homogenate for 3 hrs and measured after 24 hrs by tecan-plate reader analysis; format: functional; conditions: ATCC 33591, Liver
Procedure, shortened: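 Compound mixed 1:1 with human plasma, human serum or mouse liver homogenate (50%) and held 3 h at 37 °C. Saline and PBS incubations served as controls. Mixtures two-fold diluted (saline for plasma/serum, PBS for homogenate), then MRSA ATCC33591 (~10⁵ CFU/mL in MHB) added.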

Staphylococcus aureus [8] = test: Bactericidal activity against metabolically inactive stationary phase of methicillin-resistant Staphylococcus aureus ATCC 33591 assessed as bacterial killing at 32 ug/ml incubated for 6 hrs followed by plating on agar plate for 24 hrs by visual counting analysis relative to control; format: functional
MDCK [9] = test: Cytotoxicity against dog MDCK cells assessed as cell survival at 32 ug/ml after 24 hrs by calcein AM/propidium iodide staining based fluorescence microscopy analysis; set-up: species or system Canis lupus familiaris
Procedure, shortened: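 MDCK at about 10⁴ cells/well exposed to 32 µg/mL compound for 24 h at 37 °C, 5% CO₂. Untreated and 0.1 vol% Triton-X controls. Stained with calcein AM (2 µM) and PI (4.5 µM) for 15 min at 37 °C, PBS-washed, imaged by fluorescence microscopy at 50×.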

[10] = Selectivity index, ratio of HC50 for human erythrocytes to MIC for Escherichia coli MTCC 443; format: toxicity; conditions: read-out: Selectivity Index
A549 [11] = test: Cytotoxicity against human A549 cells after 24 hrs by alamar blue assay; format: cell-based; conditions: A549, 24 h; procedure, shortened: as §1
Staphylococcus aureus [12] = test: Antibiofilm activity against Staphylococcus aureus ATCC 33591 assessed as bacterial cell viability by measuring log reduction in bacterial colony forming units at 16 ug/ml incubated for 24 hrs followed by plating on agar plate for 24 hrs; format: functional
Procedure, shortened: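 Mid-log MRSA diluted to 10⁵ CFU/mL in nutrient broth with 1% glucose and 1% NaCl. Biofilms grown on glass coverslips 24 h at 37 °C, static. PBS-washed biofilms treated with compound in biofilm medium 24 h at 37 °C, static; medium-only control. Cells detached with trypsin-EDTA (1:4 in saline) for 15 min, ten-fold diluted, plated on NB agar 24 h; viable counts compared with untreated.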

Staphylococcus aureus [13] = test: Antibacterial activity against methicillin-resistant Staphylococcus aureus ATCC 33591 after 24 hrs by tecan plate reader analysis; format: functional; conditions: ATCC 33591, 24 h; procedure, shortened: as §2
Klebsiella pneumoniae = test: Antibacterial activity against Klebsiella pneumoniae ATCC 700603 after 24 hrs by tecan plate reader analysis; format: functional; conditions: Klebsiella pneumoniae, 700603, 24 h; procedure, shortened: as §3
Staphylococcus aureus [14] = test: Antibacterial activity against vancomycin-resistant Staphylococcus aureus clinical isolate 4 after 24 hrs by tecan plate reader analysis; format: functional; conditions: clinical isolate 4, 24 h; procedure, shortened: as §2
Staphylococcus aureus [15] = test: Antibacterial activity against methicillin-resistant Staphylococcus aureus R3889 clinical isolate after 24 hrs by tecan plate reader analysis; format: functional; conditions: R3889, 24 h; procedure, shortened: as §2
Staphylococcus aureus [16] = test: Bactericidal activity against metabolically inactive stationary phase methicillin-resistant Staphylococcus aureus ATCC 33591 assessed as log reduction in bacterial colony forming units at 32 ug/ml incubated for 6 hrs followed by plating on agar plate for 24 hrs by visual counting analysis; format: functional
[17] = Ratio of EC50 for dog MDCK cells to MIC for vancomycin-resistant Staphylococcus aureus clinical isolate 2; format: toxicity
[18] = Ratio of EC50 for human A549 cells to MIC for vancomycin-resistant Staphylococcus aureus clinical isolate 2; format: toxicity
Staphylococcus aureus [19] = test: Bactericidal activity against metabolically inactive stationary phase of methicillin-resistant Staphylococcus aureus R3545 assessed as bacterial killing at 32 ug/ml incubated for 6 hrs followed by plating on agar plate for 24 hrs by visual counting analysis relative to control; format: functional
Staphylococcus aureus [20] = test: Induction of membrane depolarization in Staphylococcus aureus R3545 assessed as increase in fluorescence intensity measured upto 28 mins by DiSC3 staining based fluorescence spectroscopic technique; format: functional, organism-based
Procedure, shortened: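 Mid-log MRSA washed in 5 mM HEPES pH 7.4 and resuspended in 1:1:1 HEPES (5 mM), glucose (5 mM) and KCl (100 mM). Loaded with DiSC3(5) at 2 µM final, 30 min in the dark. Baseline fluorescence (ex 622/em 670 nm) read 4 min, compound added, monitored to 28 min. Water control; triplicates averaged.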

Staphylococcus aureus [21] = test: Bactericidal activity against planktonic phase of methicillin-resistant Staphylococcus aureus R3545 assessed as log reduction in bacterial colony forming units at 16 ug/ml incubated for 6 hrs followed by plating on agar plate for 24 hrs by time-kill kinetic assay; format: functional; procedure, shortened: as §4
MDCK [22] = test: Cytotoxicity against dog MDCK cells after 24 hrs by alamar blue assay; format: cell-based; conditions: Canis lupus familiaris; procedure, shortened: as §1

In the case of `CCCCCCNC(=O)C[N+](C)(CCO)CCCCCCCCCCCC[N+](C)(CCO)CC(=O)NCCCCCC.O=C([O-])C(F)(F)F.O=C([O-])C(F)(F)F` (centres undefined), the Activity (A549 [1]) is reported as “Non-Toxic”, the selectivity ratio [2] is reported as 94 to 97 and the MIC (Staphylococcus aureus [3]) is reported as 2 mg/L. The selectivity ratio [4] was 577, the MIC (Acinetobacter baumannii) was 64 mg/L and the MIC (Staphylococcus aureus [5]) was 2 mg/L. It also gave an Activity (Staphylococcus aureus [6]) of 6 log10CFU/ml, an MIC (Staphylococcus aureus [7]) of 4 mg/L and an Activity (Staphylococcus aureus [8]) greater than 99%. The Activity (MDCK [9]) was “Non-Toxic”, the selectivity ratio [10] was 288 and the EC50 (A549 [11]) was 194 mg/L. For the same compound, the Activity (Staphylococcus aureus [12]) was greater than 4 log10CFU/ml, the MIC (Staphylococcus aureus [13]) was 1 to 2 mg/L and the MIC (Klebsiella pneumoniae) was 128 mg/L. For the same compound, the MIC (Staphylococcus aureus [14]) was 2 mg/L, the MIC (Staphylococcus aureus [15]) was 1 to 2 mg/L and the Activity (Staphylococcus aureus [16]) was 2.05 log10CFU/ml. The selectivity ratio [17] was 94 to 97, the selectivity ratio [18] was 94 to 97 and the Activity (Staphylococcus aureus [19]) was greater than 99%. The Activity (Staphylococcus aureus [20]) was “Dose-dependent effect”, the Activity (Staphylococcus aureus [21]) was greater than 2 log10CFU/ml and the EC50 (MDCK [22]) was 188 mg/L.
